Drawing on ChEMBL document CHEMBL3593214, “ent-Abietane-Type and Related Seco-/Nor-diterpenoids from the Rare Chloranthaceae Plant Chloranthus sessilifolius and Their Antineuroinflammatory Activities” (J Nat Prod, 2015), this text covers IC50 and viability for 17 compounds.

Series [1] in a line: Antineuroinflammatory activity in mouse BV2 cells assessed as inhibition of LPS-stimulated nitric oxide production preincubated for 4 hrs followed by LPS challenge measured after 24 hrs by Griess assay. The format is functional, cell-based. Particulars: BV-2. Summed up:
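BV-2 mouse microglia (ATCC) kept in DMEM with 1800 mg/L NaHCO3, 10% FBS and penicillin/streptomycin at 37 °C, 5% CO2. Cells were pretreated 4 h with 3.125–100 μM, then LPS 1 μg/mL for 24 h. Supernatant nitrite was measured by Griess reagent at 540 nm against a NaNO2 standard curve. IC50 is the concentration giving 50% inhibition; mean ± SD of three independent experiments.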

Series [2] in a line: Cytotoxicity against mouse BV2 cells assessed as cell viability at 50 uM by MTT assay relative to control. Type of series: cell-based, BV-2. Particulars: read-out: Activity. A digest of the protocol: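 MTT colorimetric read-out on BV-2 microglia in DMEM/10% FBS at 37 °C, 5% CO2, after treatment at 50 μM. Viability is expressed as percent of untreated control cells; mean ± SD.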
A general note: Formazan colour is commonly taken as a measure of viable cells.

SMILES strings stand for the structures. pIC50: −log10 of the molar value.

What is called pIC50 is the IC50 on a negative log10 scale, so that one unit is a factor of ten. Consider `CO[C@]1(C(C)C)C=C2C(=O)C[C@@H]3C(C)(C)[C@H](O)CC[C@@]3(C)[C@@H]2CC1`, for which, in series [1], the pIC50 is 5.08. Moreover, the viability at 50 µM in series [2] was 96.7%. For `CC(C)[C@]1(O)C=C2C(=O)C[C@@H]3C(C)(C)[C@H](O)CC[C@@]3(C)[C@@H]2CC1`, the pIC50 in series [1] is less than 4.00.

Take `CC(C)c1ccc2c(c1)[C@H](O)C[C@@H]1C(C)(C)[C@H](O)CC[C@@]21C`: in series [1], the pIC50 is 4.36. For the same compound, the viability at 50 µM in series [2] is 94.7%. Take `CC(C)C(=O)CC[C@@H]1C(C=O)=C[C@@H](O)[C@@H]2C(C)(C)[C@H](O)CC[C@@]12C`: the pIC50 in series [1] is less than 4.00.

As to `CC(C)(O)c1ccc2c(c1)C(=O)C=C1C(C)(C)[C@H](O)CC[C@]12C`, the pIC50 in series [1] was less than 4.00. In the case of `CC(C)C1=CC(=O)[C@@]2(CC1)OC(=O)C[C@@H]1C(C)(C)[C@H](O)CC[C@]12C`, in series [1], the pIC50 was less than 4.00.

Take `CC(C)[C@]1(O)C=C2C(=O)C=C3C(C)(C)[C@H](O)CC[C@@]3(C)[C@@H]2CC1`: the pIC50 in series [1] is less than 4.00. `CC(C)[C@@]1(O)C=C2C(=O)C[C@@H]3C(C)(C)[C@H](O)CC[C@@]3(C)[C@@H]2C[C@H]1O`: the pIC50 in series [1] was 4.42. In addition, in series [2], the viability at 50 µM was found to be 98.4%. `CC(C)C(=O)CC[C@@H]1CC(=O)C[C@@H]2C(C)(C)[C@H](O)CC[C@@]12C`: in series [1], the pIC50 is less than 4.00. In the case of `CC(C)(O)c1ccc2c(c1)CC[C@@H]1C(C)(C)[C@H](O)CC[C@@]21C`, in series [1], the pIC50 is 4.75. Also, in series [2], the viability at 50 µM was determined as 95.4%.

Consider `CC1(C)[C@H](O)CC[C@@]2(C)[C@@H]3CCC(=O)C=C3[C@H](O)C[C@H]12`, for which, in series [1], the pIC50 was less than 4.00. On to `CC1(C)[C@H](O)CC[C@@]2(C)[C@@H]3CC[C@@](O)(C(C)(C)O)C=C3C(=O)C[C@H]12`, for which the pIC50 in series [1] is less than 4.00. Take `CC1(C)[C@H](O)CC[C@@]2(C)[C@@H]3CCC(=O)C=C3[C@@H](O)C[C@H]12`: the pIC50 in series [1] was less than 4.00.

On to `CC(C)C(=O)[C@@H]1C[C@@H]2C(=CC[C@@H]3C(C)(C)[C@H](O)CC[C@@]23C)[C@H]1O`, for which the negative-log IC50 (pIC50) in series [1] was less than 4.00.

Consider `CC(C)[C@@]1(O)C=C2C(=O)C[C@@H]3[C@@](C)(CO)CCC[C@@]3(C)[C@@H]2CC1`, for which, in series [1], the pIC50 was 5.13. Moreover, in series [2], the viability at 50 µM was found to be 96.8%. Regarding `CNC(=N)NCCC[C@H](N)C(=O)O` [TILARGININE], the pIC50 in series [1] is 4.84. In series [2], the viability at 50 µM was 98.5%. As for `CC(C)C(=O)[C@H]1C[C@@H]2C(=CC[C@@H]3C(C)(C)[C@H](O)CC[C@@]23C)[C@H]1O`, the pIC50 in series [1] is less than 4.00.
